What was measured:
E. coli (ATCC-25922) = assay: MIC, turbidity-based broth dilution assay; assay type: cell-based, Escherichia coli; conditions: 2–7 × 10^5 CFU/mL, 37 °C, 190 rpm, 16 h
In short: (§1)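 Turbidity-based broth dilution at 2–7 × 10^5 CFU/mL, shaken at 190 rpm and 37 °C for 16 h, with Polymyxin-B as positive control. For the selectivity index (HC50/MIC), hemolysis was measured on mouse red blood cells. Triton X-100 set 100% lysis, and RBCs in PBS gave the background that was subtracted. HC50 was taken as the concentration causing 50% hemolysis.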

[1] = test system: P. aeruginosa (ATCC-27853); assay: MIC, turbidity-based broth dilution assay; assay type: cell-based, Pseudomonas aeruginosa; conditions: 2–7 × 10^5 CFU/mL, 37 °C, 190 rpm, 16 h
In short: as §1

## Polymyxin-B
E. coli (ATCC-25922)
  Minimum Inhibitory Concentration E. coli: <0.5 µg/mL
[1]
  Minimum Inhibitory Concentration P. aeruginosa: 1.0 µg/mL
